The source made the active and inactive calls. No cut-off for these calls is given here.
How the values were obtained:
[1] = tested on: Influenza A virus; assay: Antiviral activity against adamantane-resistant zanamivir-,oseltamivir-susceptible Influenza A virus (A/Florida/01/2009(H3N2)) harboring M2 S31N mutant infected in MDCK cells assessed as inhibition of viral replication after 3 days by microscopic analysis using crystal violet stain; type: functional, organism-based
Summary of the method: (§1)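 Confluent MDCK-ATCC monolayers infected with virus diluted to give 15–45 plaques/well. Adsorption 1 h at 37°C without drug, then washed. Overlaid with 0.8% agarose in MEM containing drug plus TPCK-trypsin: 3 μg/ml for seasonal viruses, 2 μg/ml for 2009 A(H1N1). Incubated 3 days at 37°C, 5% CO2. Ethanol-fixed, crystal violet-stained, plaques counted. EC50 by curve fit; duplicates on three occasions, mean ± SD.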

[2] = tested on: Influenza A virus; assay: Antiviral activity against adamantane-resistant zanamivir-,oseltamivir-susceptible Influenza A virus (A/New Hampshire/01/2009(H3N2)) harboring M2 S31N mutant infected in MDCK cells assessed as inhibition of viral replication after 3 days by microscopic analysis using crystal violet stain; type: functional, organism-based; summary of the method: as §1
[3] = tested on: Influenza A virus; assay: (§2) Antiviral activity against 0.001 MOI adamantane-resistant zanamivir-,oseltamivir-susceptible Influenza A virus (A/pdm/California/04/2009(H1N1)) harboring M2 V28I, S31N mutant infected in MDCK cells assessed as determination of viral titer in cell culture at 1.6 uM after 24 hrs by immunofluorescence assay; type: functional, organism-based; details: A/California/04/2009(H1N1)
Summary of the method: (§3)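 Focus inhibition assay: confluent MDCK monolayers infected at MOI ∼0.001–0.1. Adsorption 1 h at 4°C, washed twice, then DMEM with 2 μg/ml TPCK-trypsin and drug for 24 h at 37°C. Cells fixed in methanol/acetic acid at −20°C, immunostained with anti-NP monoclonals and FITC secondary, and foci counted. Supernatants also titrated by focus assay. Quadruplicate on two occasions.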

[4] = tested on: Influenza A virus; assay: (§4) Antiviral activity against oseltamivir-susceptible zanamivir-, adamantane-resistant Influenza A virus (A/Luhansk/18/2008(H1N1)) harboring neuraminidase H274Y mutant and M2 G34E mutant infected in MDCK cells assessed as inhibition of viral replication after 3 days by microscopic analysis using crystal violet stain; type: functional, organism-based
[5] = tested on: Influenza A virus; assay: Antiviral activity against adamantane-, zanamivir-susceptible oseltamivir-resistant Influenza A virus (A/North Carolina/02/ 2009(H1N1)) harboring M2 S31N mutant infected in MDCK cells assessed as inhibition of viral replication after 3 days by microscopic analysis using crystal violet stain; type: functional, organism-based; summary of the method: as §1
[6] = tested on: Influenza A virus; assay: Antiviral activity against adamantane-resistant zanamivir-,oseltamivir-susceptible Influenza A virus (A/Washington/01/2007(H3N2)) harboring M2 S31N mutant infected in MDCK cells assessed as inhibition of viral replication after 3 days by microscopic analysis using crystal violet stain; type: functional, organism-based; summary of the method: as §1
[7] = tested on: Influenza A virus; assay: as §2, with “(A/pdm/Mexico/4604/2009(H1N1))” for “(A/pdm/California/04/2009(H1N1))”; type: functional, organism-based; details: Influenza A virus (A/Mexico/4604/2009(H1N1)); summary of the method: as §3
[8] = tested on: Influenza A virus; assay: Antiviral activity against adamantane-susceptible zanamivir-, oseltamivir-resistant Influenza A virus (A/Brazil/1633/2008(H1N1)) harboring neuraminidase Q136K mutant infected in MDCK cells assessed as inhibition of viral replication after 3 days by microscopic analysis using crystal violet stain; type: functional, organism-based
[9] = tested on: Influenza A virus; assay: Antiviral activity against adamantane-resistant zanamivir-,oseltamivir-susceptible Influenza A virus (A/pdm/Mexico/4604/2009(H1N1)) harboring M2 V28I, S31N mutant infected in MDCK cells assessed as determination of viral titer in cell culture at 128 uM after 24 hrs by immunofluorescence assay; type: functional, organism-based; details: Influenza A virus (A/Mexico/4604/2009(H1N1))
Summary of the method: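 MDCK cells (ATCC or Mill Hill) infected with 2009 pandemic H1N1 at MOI ~0.01, 1 h adsorption at 4°C, washed. DMEM with 2 μg/ml TPCK-trypsin plus drug for 24 h at 37°C. Supernatants titrated on MDCK cells by focus formation: methanol/acetic acid fixation, anti-nucleoprotein MAbs, FITC secondary, foci counted. Titre as log10 FFU per 100 μl; detection limit <10 FFU; quadruplicate wells.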

[10] = tested on: Influenza A virus; assay: Antiviral activity against Influenza A virus (A/Washington/29/2009(H1N1)) harboring neuraminidase H275Y mutant infected in MDCK cells from ATCC assessed as log reduction in viral titer at 1.6 uM after 24 hrs by immunofluorescent assay; type: functional
Summary of the method: (§5)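 Yield reduction in MDCK-ATCC or MDCK-Mill Hill cells infected at MOI ∼0.01. Adsorption 1 h at 4°C, washed, then DMEM with 2 μg/ml TPCK-trypsin and drug. At 24 h, supernatants were titrated by immunofluorescent focus assay on MDCK cells with anti-NP monoclonals and FITC secondary. Titres as log10 FFU per 100 μl; detection limit <10 FFU. Quadruplicate, mean ± SD.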

[11] = tested on: Influenza A virus; assay: Antiviral activity against adamantane-resistant zanamivir-,oseltamivir-susceptible Influenza A virus (A/pdm/New York/18/2009 (H1N1)) harboring M2 V28I, S31N mutant infected in MDCK cells assessed as inhibition of viral replication after 3 days by microscopic analysis using crystal violet stain; type: functional, organism-based, Influenza A virus (A/New York/18/2009(H1N1))
Summary of the method: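 Plaque reduction on confluent MDCK-ATCC monolayers: pretitrated virus (15–45 plaques per well) adsorbed 1 h at 37°C without drug, then washed with PBS. Agarose overlay (0.8%, in MEM) with drug added, 3 days at 37°C. Cells fixed with 70% ethanol, stained with crystal violet, plaques counted. EC50 from curve fitting, averaged over three separate experiments in duplicate, ± SD.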

[12] = tested on: Influenza A virus; assay: Antiviral activity against adamantane-resistant zanamivir-,oseltamivir-susceptible Influenza A virus (A/pdm/California/05/2009 (H1N1)) harboring M2 V28I, S31N mutant infected in MDCK cells assessed as inhibition of viral replication after 3 days by microscopic analysis using crystal violet stain; type: functional, organism-based, Influenza A virus (A/California/05/2009(H1N1))
[13] = tested on: Influenza A virus; assay: Antiviral activity against adamantane-, zanamivir-susceptible oseltamivir-resistant Influenza A virus (A/Washington/10/2008(H1N1)) harboring M2 S31N mutant infected in MDCK cells assessed as inhibition of viral replication after 3 days by microscopic analysis using crystal violet stain; type: functional, organism-based; summary of the method: as §1
[14] = tested on: Influenza A virus; assay: as §4, with “(A/Bethesda/956/2006(H3N2))” for “(A/Luhansk/18/2008(H1N1))”, “R292K” for “H274Y”, “S31N” for “G34E”; type: functional, organism-based
[15] = tested on: Influenza B virus; assay: Antiviral activity against oseltamivir-susceptible zanamivir-, adamantane-resistant Influenza B virus (B/Rochester/01/2001) harboring neuraminidase D198N mutant infected in MDCK cells assessed as inhibition of viral replication after 3 days by microscopic analysis using crystal violet stain; type: functional, organism-based
[16] = tested on: Influenza A virus; assay: Antiviral activity against adamantane-resistant zanamivir-,oseltamivir-susceptible Influenza A virus (A/pdm/California/04/2009(H1N1)) harboring M2 V28I, S31N mutant infected in MDCK cells assessed as determination of viral titer in cell culture at 128 uM after 24 hrs by immunofluorescence assay; type: functional, organism-based; details: A/California/04/2009(H1N1)
[17] = tested on: Influenza A virus; assay: Antiviral activity against adamantane-resistant zanamivir-,oseltamivir-susceptible Influenza A virus (A/New York/34/2008(H1N1)) harboring M2 L26I mutant infected in MDCK cells assessed as inhibition of viral replication after 3 days by microscopic analysis using crystal violet stain; type: functional, organism-based; summary of the method: as §1
[18] = tested on: Influenza A virus; assay: Antiviral activity against Influenza A virus (A/Illinois/10/2009(H1N1)) harboring neuraminidase H275Y mutant infected in MDCK cells from ATCC assessed as inhibition of viral replication after 3 days by microscopic analysis using crystal violet stain; type: functional; summary of the method: as §1
[19] = tested on: Influenza A virus; assay: Antiviral activity against Influenza A virus (A/Illinois/10/2009(H1N1)) harboring neuraminidase H275Y mutant infected in MDCK cells from ATCC assessed as log reduction in viral titer at 1.6 uM after 24 hrs by immunofluorescent assay; type: functional; summary of the method: as §5

In the case of `NC(=O)c1nc(F)cnc1O` [FAVIPIRAVIR], the EC50 [1] is reported as 0.45 µM, the EC50 [2] is reported as 4.08 µM and the Activity [3] is reported as “Active”. The EC50 [4] was 2.93 µM, the EC50 [5] was 5.03 µM and the EC50 [6] was 4.46 µM. For the same compound, the Activity [7] was “Active”, the EC50 [8] was 0.83 µM and the Activity [9] was “Active”. It also gave a log10FFU [10] of 4.2, an EC50 [11] of 0.89 µM and an EC50 [12] of 0.83 µM. The EC50 [13] was 3.25 µM, the EC50 [14] was 1.21 µM and the EC50 [15] was 1.72 µM. For the same compound, the Activity [16] was “Active”, the EC50 [17] was 0.19 µM and the log10FFU [18] was 4.21. It also gave a log10FFU [19] of 4.9.

Source: ChEMBL document CHEMBL1671691 (Antimicrob Agents Chemother, 2010)
